Data taken from ChEMBL document CHEMBL1125923, “New dibenzothiadiazepine derivatives with antidepressant activities” (J Med Chem, 1991).

What was measured:
Mus musculus [1] = test: Rectal temperature of mice treated with compound in apomorphine (16 mg/kg injected sc 30 min before temp. recording) after its oral administration at 400 mg/kg, 0.5 hr before rectal temperature measurement; format: functional
How it was run: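 Screening in male Swiss albino mice (20–22 g): 400 mg/kg compound orally; apomorphine 16 mg/kg sc 30 min before recording. Rectal temperature read at 0.5, 2, 4 h after dosing; value reported at time of peak activity (generally 0.5 h). Groups of 8–20 mice; standard errors 1–3% of mean.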

Mus musculus [2] = organism: Mus musculus; test: Dose of compound required to reduce apomorphine-induced hypothermia by 50% in mice by hypothermia (Apo 16)test; format: functional
How it was run: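 Male Swiss albino mice, 20–22 g; apomorphine 16 mg/kg sc 30 min before rectal temperature recording. Compound given orally, tested at time of peak activity (0.5–2 h). […] Groups of 8–20 mice.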

[3] = Dose of compound required in mg/kg to induce lethality in 50% of mice after 14 days; format: ADME, organism-based; conditions: mouse, in vivo
How it was run: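 Male Swiss albino mice, 20–22 g, dosed orally; deaths followed for up to 2 weeks (14 days) after administration. Groups of 8–20 mice.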

Mus musculus [4] = test: Dose required to reduce reserpine induced hypothermia was measured after sc administration of reserpine at 2.5 mg/kg, 18 hr before the rectal-temperature recording in mice; format: functional; set-up: unit: mg/kg; conditions: reserpine 2.5 mg/kg sc; route oral
How it was run: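 Male Swiss albino mice, 20–22 g; reserpine 2.5 mg/kg sc 18 h before rectal temperature recording. Compound given orally at time of peak activity, generally 0.5 h before recording. Groups of 8–20 mice.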

Mus musculus [5] = test: Compound was evaluated after 24 hr for physostigmine induced lethality upon oral administration 60 min before intraperitoneal injection of physostigmine (0.9 mg/kg) in mice at 600 mg/kg; format: ADME, organism-based; set-up: dose 600 mg/kg, route oral; conditions: in vivo
How it was run: (§1)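 Male Swiss albino mice, 20–22 g; compound given orally 60 min before physostigmine 0.9 mg/kg ip. Lethality scored 24 h after physostigmine injection and expressed as % of group dying. Groups of 8–20 mice; significance vs vehicle by χ2.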

Mus musculus [6] = test: Compound was evaluated after 24 hr for physostigmine induced lethality upon oral administration 60 min before intraperitoneal injection of physostigmine (0.9 mg/kg) in mice at 200 mg/kg; format: ADME, organism-based; set-up: dose 200 mg/kg, route oral; conditions: in vivo; how it was run: as §1
Mus musculus [7] = test: Compound was evaluated after 24 hr for physostigmine induced lethality upon oral administration 60 min before intraperitoneal injection of physostigmine (0.9 mg/kg) in mice at 400 mg/kg; format: ADME, organism-based; set-up: dose 400 mg/kg, route oral; conditions: in vivo; how it was run: as §1
Mus musculus [8] = test: Compound was evaluated after 24 hr for physostigmine induced lethality upon oral administration 60 min before intraperitoneal injection of physostigmine (0.9 mg/kg) in mice at 25 mg/kg; format: ADME, organism-based; set-up: dose 25 mg/kg, route oral; conditions: in vivo; how it was run: as §1

Row | Compound | Rectal temperature (Mus musculus [1]) [°C] | Min effective dose (Mus musculus [4]) | also measured
1 | Cc1cc2c(cc1Cl)N(C(=O)CN1CCN(c3ncccn3)CC1)c1ccccc1N(C)S2(=O)=O | 32.7 |  | 
2 | CN1c2ccccc2N(C(=O)CNC(C)(C)C)c2ccccc2S1(=O)=O | 32.2 |  | 
3 | CN(C)CCC(=O)N1c2ccccc2N(C)S(=O)(=O)c2ccccc21 | 36.5 | >100 | ED50 (Mus musculus [2]): 23.1 mg/kg; LD50 at 336 h [3]: 521 mg/kg
4 | CN(C)CCN1c2ccccc2N(C)S(=O)(=O)c2ccccc21 |  | 100 | ED50 (Mus musculus [2]): > 100 mg/kg; LD50 at 336 h [3]: 468 mg/kg
5 | CN1c2ccccc2N(C(=O)CN2CCCC2)c2ccccc2S1(=O)=O | 34.2 |  | 
6 | CCN1c2ccccc2N(C(=O)CN(C)C)c2ccccc2S1(=O)=O | 35.1 |  | 
7 | Cc1cc2c(cc1Cl)N(C(=O)CN1CCN(c3ccccc3)CC1)c1ccccc1N(C)S2(=O)=O | 34.5 |  | 
8 | Cc1cc2c(cc1Cl)N(C(=O)CN1CCN(CCO)CC1)c1ccccc1N(C)S2(=O)=O | 34.1 |  | 
9 | CC1CCN(CC(=O)N2c3ccccc3N(C)S(=O)(=O)c3ccccc32)CC1 | 33.2 |  | 
10 | CN(C)CCCN1c2ccccc2N(C)S(=O)(=O)c2ccccc21 |  | >100 | ED50 (Mus musculus [2]): 4.9 mg/kg; LD50 at 336 h [3]: 655 mg/kg
11 | CCCN1c2ccccc2N(C(=O)CN(C)C)c2ccccc2S1(=O)=O | 35.8 |  | 
12 | CN(C)CC(=O)N1c2cc(Cl)ccc2N(C)S(=O)(=O)c2ccccc21 | 37.4 | >100 | ED50 (Mus musculus [2]): 50.6 mg/kg
13 | CN1c2ccccc2N(C(=O)CN2CCOCC2)c2ccccc2S1(=O)=O | 33.9 |  | 
14 | Cc1ccc2c(c1)N(C(=O)CN(C)C)c1ccccc1S(=O)(=O)N2C | 38.8 | 100 | ED50 (Mus musculus [2]): 14.4 mg/kg; LD50 at 336 h [3]: 1730 mg/kg
15 | CCN(CC)CC(=O)N1c2ccccc2N(C)S(=O)(=O)c2ccccc21 | 37.4 | >100 | ED50 (Mus musculus [2]): 23 mg/kg; LD50 at 336 h [3]: > 2000 mg/kg
16 | CN(C)CC(=O)N1c2ccccc2N(C)S(=O)(=O)c2cc(Cl)ccc21 | 37.7 | >100 | ED50 (Mus musculus [2]): 54.5 mg/kg
17 | CNCC(=O)N1c2ccccc2N(C)S(=O)(=O)c2ccccc21 | 38.2 | 100 | ED50 (Mus musculus [2]): 12 mg/kg; LD50 at 336 h [3]: 789 mg/kg

Row | Compound | Rectal temperature (Mus musculus [1]) [°C] | Min effective dose (Mus musculus [4]) | also measured
18 | CN1c2ccccc2N(C(=O)CN)c2ccccc2S1(=O)=O | 36.1 |  | 
19 | Cc1ccc2c(c1)N(C(=O)CN(C)C)c1ccccc1N(C)S2(=O)=O | 35.2 |  | 
20 | CN(C)CC(=O)N1c2ccccc2N(C)S(=O)(=O)c2ccc(Cl)cc21 | 35.4 |  | 
21 | CN1c2ccccc2N(C(N)=O)c2ccccc2S1(=O)=O | 33.8 |  | 
22 | CC(C)NCC(=O)N1c2ccccc2N(C)S(=O)(=O)c2ccccc21 | 34.1 |  | 
23 | CN1CCN(CC(=O)N2c3ccccc3N(C)S(=O)(=O)c3ccccc32)CC1 | 34.4 |  | 
24 | CN(C)CC(=O)N1c2ccccc2N(C)S(=O)(=O)c2ccc(C(F)(F)F)cc21 | 34.8 |  | 
25 | CN1c2ccccc2N(C(=O)CN2CCN(CCO)CC2)c2ccccc2S1(=O)=O | 34.4 |  | 
26 | CN(C)C(=O)N1c2ccccc2N(C)S(=O)(=O)c2ccccc21 | 33.7 |  | 
27 | Cc1cc2c(cc1Cl)N(C(=O)CN1CCN(C)CC1)c1ccccc1N(C)S2(=O)=O | 32.5 |  | 
28 | COc1ccc2c(c1)N(C(=O)CN(C)C)c1ccccc1N(C)S2(=O)=O | 33.6 |  | 
29 | CN(C)CC(=O)N1c2ccccc2N(C)S(=O)(=O)c2ccccc21 | 38.7 | 25 | Lethality (Mus musculus [5]): 90%; Lethality (Mus musculus [6]): 95%; LD50 at 336 h [3]: 1920 mg/kg; Lethality (Mus musculus [7]): 95%
30 | Cc1cc2c(cc1Cl)N(C(=O)CNC(C)C)c1ccccc1N(C)S2(=O)=O | 33.1 |  | 
31 | Cc1cc2c(cc1Cl)N(C(=O)CN(C)C)c1ccccc1N(C)S2(=O)=O | 35.8 |  | 
32 | CN(C)CC(=O)N1c2ccc(Cl)cc2N(C)S(=O)(=O)c2ccccc21 | 39.5 | >100 | ED50 (Mus musculus [2]): 23.5 mg/kg; LD50 at 336 h [3]: 1420 mg/kg
33 | CN(C)CCC=C1c2ccccc2CCc2ccccc21 [AMITRIPTYLINE] |  |  | Lethality (Mus musculus [8]): 37%
34 | CN(C)CCCN1c2ccccc2CCc2ccccc21 [IMIPRAMINE] |  | 4 | ED50 (Mus musculus [2]): 3.7 mg/kg
